Test results: ChEMBL document CHEMBL3352174, “Identification of a New RXRα Antagonist Targeting the Coregulator-Binding Site” (ACS Med Chem Lett, 2014)
The source made the active and inactive calls. The calls are words filed in the database; no cut-off is given here.

Experiments:
[1] = molecular target: T1, Glucocorticoid receptor (Homo sapiens) (UniProt P04150); assay: Antagonist activity against GRalpha ligand binding domain (unknown origin) expressed in human MCF7 cells assessed as inhibition of dexamethasone-induced receptor transactivation at 10 uM after 18 hrs by luciferase reporter gene based mammalian one-hybrid assay; format: cell-based
T1 sequence (whole entry): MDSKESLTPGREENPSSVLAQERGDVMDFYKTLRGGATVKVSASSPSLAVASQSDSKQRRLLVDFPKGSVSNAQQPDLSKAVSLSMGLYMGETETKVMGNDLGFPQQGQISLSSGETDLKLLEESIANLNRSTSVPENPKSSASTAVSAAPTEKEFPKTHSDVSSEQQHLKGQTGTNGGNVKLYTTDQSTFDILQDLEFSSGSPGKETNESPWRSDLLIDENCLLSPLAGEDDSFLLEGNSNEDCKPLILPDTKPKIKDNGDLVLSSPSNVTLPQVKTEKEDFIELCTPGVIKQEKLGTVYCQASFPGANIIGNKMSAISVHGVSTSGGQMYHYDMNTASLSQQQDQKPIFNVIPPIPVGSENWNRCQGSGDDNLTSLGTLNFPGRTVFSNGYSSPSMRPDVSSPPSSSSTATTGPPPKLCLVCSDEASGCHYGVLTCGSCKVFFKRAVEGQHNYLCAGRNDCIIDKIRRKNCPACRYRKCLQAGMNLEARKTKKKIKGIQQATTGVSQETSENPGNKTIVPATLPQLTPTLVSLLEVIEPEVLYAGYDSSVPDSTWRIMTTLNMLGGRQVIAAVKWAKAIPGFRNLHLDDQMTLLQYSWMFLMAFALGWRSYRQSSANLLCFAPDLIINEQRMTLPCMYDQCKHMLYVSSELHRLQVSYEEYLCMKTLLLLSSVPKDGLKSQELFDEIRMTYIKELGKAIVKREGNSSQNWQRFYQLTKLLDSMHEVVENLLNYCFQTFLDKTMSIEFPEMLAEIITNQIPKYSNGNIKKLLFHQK

[2] = molecular target: T2, Peroxisome proliferator-activated receptor gamma (Homo sapiens) (UniProt P37231); assay: Antagonist activity against PPARgamma ligand binding domain (unknown origin) expressed in human MCF7 cells assessed as inhibition of ROS-induced receptor transactivation at 10 uM after 18 hrs by luciferase reporter gene based mammalian one-hybrid assay; format: cell-based
T2 sequence (whole entry): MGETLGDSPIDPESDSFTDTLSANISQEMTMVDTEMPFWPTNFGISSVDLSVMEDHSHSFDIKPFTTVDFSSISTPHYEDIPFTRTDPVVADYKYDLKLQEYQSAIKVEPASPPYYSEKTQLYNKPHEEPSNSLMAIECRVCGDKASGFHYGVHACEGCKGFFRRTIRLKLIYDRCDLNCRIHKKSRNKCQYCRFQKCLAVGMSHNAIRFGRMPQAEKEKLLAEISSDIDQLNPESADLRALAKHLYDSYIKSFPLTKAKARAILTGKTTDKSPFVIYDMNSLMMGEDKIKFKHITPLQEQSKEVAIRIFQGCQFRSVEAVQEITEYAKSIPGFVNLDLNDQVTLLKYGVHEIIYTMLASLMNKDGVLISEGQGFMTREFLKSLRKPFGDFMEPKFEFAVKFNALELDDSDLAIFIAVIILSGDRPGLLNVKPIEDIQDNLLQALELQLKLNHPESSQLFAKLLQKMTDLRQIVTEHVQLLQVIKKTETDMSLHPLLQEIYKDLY

[3] = molecular target: T3, Oxysterols receptor LXR-alpha (Homo sapiens) (UniProt Q13133); assay: Antagonist activity against LXRalpha ligand binding domain (unknown origin) expressed in human MCF7 cells assessed as inhibition of T09-induced receptor transactivation at 10 uM after 18 hrs by luciferase reporter gene based mammalian one-hybrid assay; format: cell-based
T3 sequence (whole entry): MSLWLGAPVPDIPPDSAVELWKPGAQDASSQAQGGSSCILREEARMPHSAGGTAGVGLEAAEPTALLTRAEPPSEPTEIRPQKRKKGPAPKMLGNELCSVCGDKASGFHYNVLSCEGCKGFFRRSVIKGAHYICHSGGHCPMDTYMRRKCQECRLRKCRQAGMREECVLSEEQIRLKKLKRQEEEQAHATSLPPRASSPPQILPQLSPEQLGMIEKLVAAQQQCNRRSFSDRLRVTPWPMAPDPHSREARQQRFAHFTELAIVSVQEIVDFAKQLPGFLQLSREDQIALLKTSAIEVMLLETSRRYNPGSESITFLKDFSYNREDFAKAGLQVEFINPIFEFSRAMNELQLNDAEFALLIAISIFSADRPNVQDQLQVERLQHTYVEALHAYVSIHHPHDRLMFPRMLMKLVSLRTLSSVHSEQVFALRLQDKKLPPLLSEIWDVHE

A549 = assay: Induction of apoptosis in TNFalpha-stimulated human A549 cells assessed as PARP cleavage at 5 and 10 uM pre-treated for 24 hrs before TNFalpha addition in presence of RXRalpha siRNA by immunoblotting method; format: functional, cell-based
In short: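 A549 cells were transfected with RXRα siRNA or control siRNA for 48 h. They were then treated with compound for 24 h, followed by TNFα (20 ng/mL) for 30 min. Lysates were analyzed by Western blot for AKT activation and PARP cleavage.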

[4] = tested on: T4, Retinoic acid receptor RXR-alpha (Homo sapiens), P19793 [A272W]; assay: Antagonist activity against RXRalpha A272W/F313A mutant (unknown origin) expressed in human HEK293T cells assessed as inhibition of constitutive receptor transactivation at 1 to 10 uM after 18 hrs by luciferase reporter gene based mammalian one-hybrid assay; settings: HEK-293T
T4 sequence (whole entry): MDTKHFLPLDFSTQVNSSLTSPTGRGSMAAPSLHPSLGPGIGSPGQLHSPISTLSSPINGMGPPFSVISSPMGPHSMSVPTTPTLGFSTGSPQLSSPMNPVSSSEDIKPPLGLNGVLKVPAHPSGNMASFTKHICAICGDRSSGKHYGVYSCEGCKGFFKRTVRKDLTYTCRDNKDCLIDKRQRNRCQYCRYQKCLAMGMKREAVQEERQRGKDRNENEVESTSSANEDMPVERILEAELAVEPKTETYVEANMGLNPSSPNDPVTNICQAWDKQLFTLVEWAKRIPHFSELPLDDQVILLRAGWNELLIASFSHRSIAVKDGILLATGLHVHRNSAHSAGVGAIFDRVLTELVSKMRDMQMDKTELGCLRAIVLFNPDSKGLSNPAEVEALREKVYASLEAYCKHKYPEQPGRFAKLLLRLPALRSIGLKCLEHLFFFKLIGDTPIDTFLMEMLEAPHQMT

inhibition [1]: inactive
inhibition [2]: Active
inhibition [3]: Active
inhibition [4]: Dose-dependent effect
SMILES: Cc1cc(=O)oc2c(/C=N/NC(=O)CSc3nc4ccccc4s3)c(O)ccc12
Activity (A549): inactive
